Laboratory results reported in ChEMBL document CHEMBL4665780, “Synthesis of flutamide-conjugates” (Bioorg Med Chem Lett, 2020).

Assays:
PC-3 = assay: Anticancer activity against human PC-3 cells assessed as inhibition of cell growth incubated for 48 hrs by MTT assay; assay type: functional, cell-based; conditions: PC-3, 48 h
In short: (§1)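 MTT assay against a panel of human cancer lines (U-251 glioblastoma, PC-3 prostatic adenocarcinoma, K-562 chronic myelogenous leukemia, HCT-15 colorectal adenocarcinoma) and monkey kidney fibroblasts (COS-7). Cells were exposed to compounds for 48 h. IC50 (µM) came from MTT readings as the mean ± SD of two independent trials, each run in triplicate.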

K562 = assay: Anticancer activity against human K562 cells assessed as inhibition of cell growth incubated for 48 hrs by MTT assay; assay type: functional, cell-based; conditions: K562, 48 h; in short: as §1
U-251 = assay: Anticancer activity against human U-251 cells assessed as inhibition of cell growth incubated for 48 hrs by MTT assay; assay type: functional, cell-based; conditions: U-251, 48 h; in short: as §1
COS-7 = assay: Anticancer activity against African green monkey COS7 cells assessed as inhibition of cell growth incubated for 48 hrs by MTT assay; assay type: cell-based; conditions: Chlorocebus aethiops, COS-7, 48 h; in short: as §1
HCT-15 = assay: Anticancer activity against human HCT-15 cells assessed as inhibition of cell growth incubated for 48 hrs by MTT assay; assay type: functional, cell-based; conditions: HCT-15, 48 h; in short: as §1

CCCCCCCCCCCCOc1cc(OCCCCCCCCCCCC)cc(C(=O)NCCN)c1
IC50 (PC-3): > 1000 µM
IC50 (K562): > 1000 µM
IC50 (U-251): > 1000 µM
IC50 (COS-7): > 1000 µM
IC50 (HCT-15): > 1000 µM

CC(C)C(=O)N(CC(=O)NCCN)c1ccc([N+](=O)[O-])c(C(F)(F)F)c1
IC50 (PC-3): 20.1 µM
IC50 (K562): 18 µM
IC50 (U-251): 24.1 µM
IC50 (COS-7): 15.2 µM
IC50 (HCT-15): > 100 µM

CCCCCCCCCCCCOc1cc(OCCCCCCCCCCCC)cc(C(=O)NCCNC(=O)CN(C(=O)C(C)C)c2ccc([N+](=O)[O-])c(C(F)(F)F)c2)c1
IC50 (PC-3): 13.3 µM
IC50 (K562): 15.4 µM
IC50 (U-251): 14.3 µM
IC50 (COS-7): > 1000 µM
IC50 (HCT-15): 19.2 µM

CCCCCCCCCCCCOc1cc(OCCCCCCCCCCCC)cc(C(=O)OC)c1
IC50 (PC-3): > 1000 µM
IC50 (K562): > 1000 µM
IC50 (U-251): > 1000 µM
IC50 (COS-7): > 1000 µM
IC50 (HCT-15): > 1000 µM

CCCCCCCCCCCCOc1cc(OCCCCCCCCCCCC)cc(C(=O)NCCN(CCC(=O)NCCNC(=O)CN(C(=O)C(C)C)c2ccc([N+](=O)[O-])c(C(F)(F)F)c2)CCC(=O)NCCNC(=O)CN(C(=O)C(C)C)c2ccc([N+](=O)[O-])c(C(F)(F)F)c2)c1
IC50 (PC-3): 7.16 µM
IC50 (K562): 6.79 µM
IC50 (U-251): 8.59 µM
IC50 (COS-7): > 1000 µM
IC50 (HCT-15): 22.4 µM

COC(=O)CN(C(=O)C(C)C)c1ccc([N+](=O)[O-])c(C(F)(F)F)c1
IC50 (PC-3): 19.1 µM
IC50 (K562): 14.1 µM
IC50 (U-251): 20.1 µM
IC50 (COS-7): 12.1 µM
IC50 (HCT-15): > 100 µM

CCCCCCCCCCCCOc1cc(OCCCCCCCCCCCC)cc(C(=O)NCCN(CCC(=O)OC)CCC(=O)OC)c1
IC50 (PC-3): > 1000 µM
IC50 (K562): > 1000 µM
IC50 (U-251): > 1000 µM
IC50 (COS-7): > 1000 µM
IC50 (HCT-15): > 1000 µM

CC(C)C(=O)Nc1ccc([N+](=O)[O-])c(C(F)(F)F)c1 [FLUTAMIDE]
IC50 (PC-3): 20.3 µM
IC50 (K562): 29.2 µM
IC50 (U-251): 22.1 µM
IC50 (COS-7): 51.5 µM
IC50 (HCT-15): > 100 µM
